Results published in ChEMBL document CHEMBL2169884, “Novel inhibitors of heat shock protein Hsp70-mediated luciferase refolding that bind to DnaJ” (Bioorg Med Chem, 2012).
Calls of active or inactive are those of the source. The rule behind the calls is not given here.

Legend:
[1] = Inhibition of human HSP70/DnaJ-mediated luciferase refolding after 10 mins by liquid scintillation counting
In short: (§1)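 Luciferase (0.5 mg/mL) denatured in 6 M guanidine HCl in buffer A (25 mM Hepes pH 7.4, 50 mM potassium acetate, 5 mM DTT), 60 min at RT, then diluted 1:20. Refolding mixture: 0.5 µM Hsp70, 60 nM DnaJ, 125 ng denatured luciferase with compound in buffer containing 0.1 mM ATP, creatine phosphate and creatine phosphokinase. Incubated 1 h; DnaJ, luciferase or ATP varied in mechanism runs. Aliquots read by luciferin luminescence after 10 min. IC50 is the geometric mean of ≥3 determinations.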

[2] = Binding affinity to DnaJ assessed as rightward shift in melting temperature by thermal denaturation assay
Homo sapiens [3] = species on record: Homo sapiens; assay: Inhibition of human HSP70/DnaJ-mediated luciferase refolding after 10 mins by liquid scintillation counting in presence of up to 10 mM of ATP; in short: as §1
Homo sapiens [4] = species on record: Homo sapiens; assay: Inhibition of DnaJ-mediated stimulation of human Hsp70 ATPase activity at 10 uM; conditions: 0.1 to 3.2 uM, in the assay text read “at 0.1 to 3.2 uM” for “at 10 uM”
In short: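 Hsp70 (300 nM) incubated with 3.2 µM ATP and DnaJ (0.1–320 nM) at 37 °C for 5–40 min in pH 7.4 HEPES buffer with KCl, EGTA and MgCl2. Reactions stopped with EDTA stop buffer containing ADP tracer and antibody. ADP detected by Transcreener fluorescence (ex 580, em 620 nm).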

Homo sapiens [5] = species on record: Homo sapiens; assay: Inhibition of human Hsp70-mediated ATPase activity at 10 uM
[6] = Binding affinity to DnaJ assessed as rightward shift in melting temperature at 10 to 30 uM by thermal denaturation assay
Homo sapiens [7] = species on record: Homo sapiens; assay: Inhibition of human HSP70/DnaJ-mediated luciferase refolding after 10 mins by liquid scintillation counting in presence of 0.1 to 10 µg/mL of denatured luciferase; in short: as §1
Homo sapiens [8] = species on record: Homo sapiens; assay: Binding affinity to human Hsp70 assessed as rightward shift in melting temperature by thermal denaturation assay
Homo sapiens [9] = species on record: Homo sapiens; assay: Binding affinity to human Hsp70 assessed as rightward shift in melting temperature at 3.2 to 32 uM by thermal denaturation assay
[10] = Binding affinity to DnaJ assessed as rightward shift in melting temperature at 3.2 to 32 uM by thermal denaturation assay
[11] = Effect on luciferase activity up to 300 uM
[12] = Inhibition of luciferase refolding in rabbit reticulocyte lysate preincubated for 30 mins measured after 1 hr by liquid scintillation counting
HeLa = assay: Induction of Hsp70 in human HeLa cells at 10 uM after overnight incubation by solid state immuno assay relative to 17-AAG; format: functional
In short: (§2)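 HeLa or A172 cells treated overnight with compound; Hsp70 levels measured by solid-state immunoassay, with stimulation expressed relative to 1 µM 17-AAG as positive control.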

A 172 = assay: Induction of Hsp70 in human A172 cells at 10 uM after overnight incubation by solid state immuno assay relative to 17-AAG; format: functional; in short: as §2

Row | SMILES | IC50 [1] [µM] | Activity [11] | IC50 [12] [µM] | Activity (HeLa) [%] | Activity (A 172) [%] | further results
1 | CCOC(=O)c1cccc(NC(=O)COc2ccc(Cl)cc2)c1 | > 32 | – | – | – | – | –
2 | CCCCOC(=O)c1cccc(NC(=O)COc2ccc(Cl)cc2Cl)c1 | 0.13 | – | – | – | – | Activity [2]: Dose-dependent effect; inhibition (Homo sapiens [3]): Active; inhibition (Homo sapiens [4]): Active; inhibition (Homo sapiens [5]): inactive; Tm(app) [6]: 2 °C; inhibition (Homo sapiens [7]): inactive; Activity (Homo sapiens [8]): inactive
3 | COC(=O)c1cccc(NC(=O)COc2ccc(Cl)cc2Cl)c1 | > 32 | – | – | – | – | Activity (Homo sapiens [9]): inactive; Activity [10]: inactive
4 | Clc1ccccc1C1Oc2ccccc2-c2cc(-c3ccco3)nn21 (centres undefined) | > 100 | inactive | 8.8 | <10 | <10 | –
5 | CCOC(=O)c1cccc(NC(=O)COc2ccccc2Cl)c1 | 0.62 | inactive | 0.81 | <10 | <10 | –
6 | c1ccc(Nc2nc(-c3cccs3)cs2)cc1 | 22 | inactive | 1.1 | <10 | <10 | –
7 | Clc1ccc(Nc2nc(-c3cccs3)cs2)cc1 | > 100 | inactive | 4 | <10 | <10 | –
8 | COC(=O)c1cccc(NC(=O)COc2cc(Cl)ccc2Cl)c1 | 0.95 | – | – | – | – | –
9 | CCCOC(=O)c1cccc(NC(=O)COc2ccccc2Cl)c1 | 0.6 | – | – | – | – | –
10 | CCCCCOC(=O)C1=C(C)NC2(O)c3ccccc3C(=O)C12O (centres undefined) | > 30 | inactive | 4.3 | <10 | <10 | –
